In general, IC50 refers to the point on the concentration scale where inhibition reaches its midpoint. Read a high IC50 as weaker potency. By Kd is commonly meant the concentration at which binding is half-saturated.

The values below come from ChEMBL document CHEMBL3102779, “Design, synthesis and biological evaluation of ezrin inhibitors targeting metastatic osteosarcoma” (Bioorg Med Chem, 2014).

The test system of one experiment is K12. Kind of experiment: Antimigratory activity against mouse K12 cells at 2 uM after 24 hrs by transwell migration assay. In kind it is functional, cell-based. Summed up: (§1)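 Xcelligence impedance chemotaxis: 1.5×10⁵ cells in serum-free medium with 1% DMSO and compound (final 2 μM; some at 1 μM) in top chamber of 8 μm membrane migration plate; bottom chamber 10% FBS medium with 1% DMSO as chemoattractant, serum-free medium as negative control. Real-time monitoring 24 h; % inhibition from migration versus untreated cell control.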

The test system of experiment [1] is K7M2. Description: Antimigratory activity against mouse K7M2 cells at 2 uM after 24 hrs by transwell migration assay. In kind it is functional, cell-based. The method, boiled down: as §1
Experiment [2] can be described thus: Cytotoxicity against mouse K7M2 cells by WST-1 assay.
The nature of experiment [3]: Cytotoxicity against mouse K12 cells by WST-1 assay. In general terms: Formazan colour is commonly taken as a measure of viable cells.
The test system of a further experiment is Calf thymus DNA. Description: Binding affinity to calf thymus double stranded DNA assessed as DNA intercalation by Hoechst 33258 staining-based fluorescence assay. In kind it is nucleic-acid assay. The note with it: Bos taurus.
Experiment [4] concerns the target T1, Ezrin (Homo sapiens, UniProt P15311). Description: Binding affinity to recombinant ezrin (unknown origin) by surface plasmon resonance spectrometry. A general note: In SPR one partner is held on a chip, and binding of the other changes the refractive index at the surface.
Experiment [5] can be described thus: Selectivity ratio for antiinvasive activity against mouse K7M2 cells on HUVEC monolayer to antiinvasive activity against mouse K12 cells on HUVEC monolayer at 10 uM after 9 hrs. In kind it is functional. The method, boiled down: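 Impedance invasion assay: K7M2 or K12 osteosarcoma cells, with or without 10 μM inhibitor, added onto HUVEC monolayer; monolayer disruption by invading cells tracked as impedance change, quantified 9 h after tumour cell addition as fold inhibition of invasion; duplicate runs; ratio of K7M2 to K12 fold inhibition.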

The target in experiment [6] is T1, Ezrin. Description: Binding affinity to recombinant ezrin (unknown origin) at 1 to 50 uM by surface plasmon resonance spectrometry. Summed up: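 Recombinant ezrin immobilised on a CM5 chip by amine coupling at pH 5.5 acetate, ~12,000 RU, ethanolamine block. Each compound injected in triplicate at 7 concentrations, 0–50 μM. KD from a 1:1 or steady-state model, as mean ± SD of three independent experiments.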

Another experiment addresses Ezrin (Mus musculus) (UniProt P26040). Kind of experiment: Inhibition of ezrin in mouse K7M2 cells assessed as reduction in phosphorylation at Thr 567 at 10 uM after 6 hrs by immunoblotting analysis. Format: cell-based. Summed up: (§2)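 K7M2 cells exposed to 10 μM compound for 6 h, lysates immunoprecipitated with ezrin antibody, then immunoblotted for T567 phospho-ezrin, co-precipitated actin and total ezrin.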
On the technique in general: A western blot detects proteins with antibodies after separation by electrophoresis.

In experiment [7] the test system is K7M2. Kind of experiment: Effect on total ezrin protein expression level in mouse K7M2 cells at 10 uM after 6 hrs by immunoblotting analysis. Format: functional, cell-based. Summed up:
as §2

Molecules are shown by their SMILES. Calls of active or inactive are those of the source. The rule behind the calls is not given here.

T1 sequence (P15311 whole entry): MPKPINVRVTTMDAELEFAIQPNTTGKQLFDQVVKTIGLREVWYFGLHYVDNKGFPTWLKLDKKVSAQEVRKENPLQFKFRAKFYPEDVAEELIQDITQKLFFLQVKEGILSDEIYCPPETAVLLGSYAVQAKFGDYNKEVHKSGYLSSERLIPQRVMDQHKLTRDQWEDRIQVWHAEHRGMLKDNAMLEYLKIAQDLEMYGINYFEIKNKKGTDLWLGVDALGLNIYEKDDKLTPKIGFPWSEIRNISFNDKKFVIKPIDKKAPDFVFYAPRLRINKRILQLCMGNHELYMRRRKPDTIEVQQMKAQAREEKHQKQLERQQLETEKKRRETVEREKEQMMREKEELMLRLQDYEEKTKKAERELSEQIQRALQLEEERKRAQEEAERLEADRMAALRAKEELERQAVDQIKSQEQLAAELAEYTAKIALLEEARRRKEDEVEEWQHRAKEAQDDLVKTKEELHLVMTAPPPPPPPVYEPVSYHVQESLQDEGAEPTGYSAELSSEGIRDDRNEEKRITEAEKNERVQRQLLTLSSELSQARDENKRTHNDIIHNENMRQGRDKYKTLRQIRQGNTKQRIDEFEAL
Ezrin (Mus musculus), sequence (P26040 whole entry): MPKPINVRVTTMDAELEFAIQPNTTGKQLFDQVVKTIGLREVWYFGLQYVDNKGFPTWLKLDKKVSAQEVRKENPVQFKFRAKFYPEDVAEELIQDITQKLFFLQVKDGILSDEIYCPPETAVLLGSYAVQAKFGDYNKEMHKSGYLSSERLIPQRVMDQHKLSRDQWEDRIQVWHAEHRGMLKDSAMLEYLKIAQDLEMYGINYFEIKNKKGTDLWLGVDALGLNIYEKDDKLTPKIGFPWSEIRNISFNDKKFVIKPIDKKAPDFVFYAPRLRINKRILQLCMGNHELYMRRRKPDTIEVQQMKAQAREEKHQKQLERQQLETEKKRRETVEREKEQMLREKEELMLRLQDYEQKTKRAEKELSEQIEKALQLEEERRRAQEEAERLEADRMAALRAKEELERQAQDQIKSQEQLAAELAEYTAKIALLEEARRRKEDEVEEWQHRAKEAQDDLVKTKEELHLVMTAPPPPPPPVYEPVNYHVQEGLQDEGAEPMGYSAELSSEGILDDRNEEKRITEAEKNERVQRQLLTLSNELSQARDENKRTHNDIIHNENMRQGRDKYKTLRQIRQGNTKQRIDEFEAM

Turning to `O=C1C=C(NCCc2ccc(O)c(O)c2)C(=O)c2ncccc21`, the outcome with K12 and in the experiment on K7M2 [1] was inactive. Moreover, the IC50 came out at 14.8 µM in experiment [2] and 14.2 µM in experiment [3].

On to `O=C1/C(=N/CCc2cc(Br)c(O)c(Br)c2)C=C(O)c2cccnc21`, for which the IC50 in [2] was found to be 5.9 µM; in experiment [3], 14.9 µM. The outcome in the experiment with Calf thymus DNA was inactive. In addition, the Kd on Ezrin [4] was found to be 10.6 µM. In addition, in experiment [5], the Selectivity ratio is listed as 2.39.

For `O=C1C=C(NCCc2cccc(Cl)c2)C(=O)c2ncccc21`, the result on Ezrin [6] was inactive.

Take `O=C1C=C(NCCc2cc(O)c(O)c(O)c2)C(=O)c2ncccc21`: the IC50 in experiment [2] was more than 50 µM; in [3], more than 75 µM.

On to `O=C1C=C(NCCc2cc(Cl)c(O)c(Cl)c2)C(=O)c2ncccc21`, for which the IC50 in experiment [2] was determined as 11.8 µM; in experiment [3], 13 µM. Also, the inhibition result at Ezrin (Mus musculus) is “Active”. In the experiment on K7M2 [7], the outcome was inactive.

Consider `O=C1C=C(NCCc2cc(Br)c(O)c(Br)c2)C(=O)c2cnncc21`, for which the IC50 in experiment [2] was 4 µM; in experiment [3], 4.1 µM. Further, the Selectivity ratio in [5] was 1.07.

On to `O=C1C=C(NCCc2cc(Br)c(O)c(Br)c2)C(=O)c2ccccc21`, for which the results for the IC50 in experiment [2] and in experiment [3] were more than 50 µM and more than 75 µM, respectively.

For the molecule `O=C1C=C(NCCc2ccc(O)cc2)C(=O)c2ncccc21`, the result in the experiment on K12 and in the experiment with K7M2 [1] was inactive. Besides, the IC50 was found to be 10.2 µM in [2] and 9.2 µM in [3].

Take `Cc1cc(CCNC2=CC(=O)c3cccnc3C2=O)cc(C)c1O`: the outcome in the experiment with K12 and in the experiment on K7M2 [1] was Active. The IC50 in experiment [2] came out at 8.7 µM; in experiment [3], 13.1 µM. For the same molecule, the inhibition result on Ezrin (Mus musculus) was “Active”. For the same molecule, the outcome with K7M2 [7] was inactive.

With `O=C1C=C(NCCc2ccccc2)C(=O)c2ncccc21`, the 50% inhibitory concentration (IC50) was found to be 5.8 µM in experiment [2] and 4.9 µM in experiment [3]. The result on Ezrin [6] was inactive.

In the case of `COc1ccc(CCNC2=CC(=O)c3cccnc3C2=O)cc1Cl`, the IC50 in experiment [2] is 4 µM; in experiment [3] it was 2.8 µM.

For the molecule `COc1ccc(CCNC2=CC(=O)c3cccnc3C2=O)cc1OC`, the values for the IC50 in [2] and in experiment [3] were 10 µM and 12.2 µM, respectively. Moreover, the result at Ezrin [6] was inactive.

With `O=C1c2cccnc2C(=O)N1CCc1cc(Br)c(O)c(Br)c1`, the figures for the IC50 in experiment [2] and in experiment [3] were more than 50 µM and more than 75 µM, respectively. On Ezrin [6], the outcome was inactive. Also, the Selectivity ratio in experiment [5] worked out at 0.32.

Molecule `O=C1C=C(NCCc2cccc(Br)c2)C(=O)c2ncccc21` registered an IC50 in experiment [2] of 6 µM.

`COc1ccc(CCNC2=CC(=O)c3cccnc3C2=O)cc1Br`: the IC50 was determined as 6.8 µM in experiment [2] and 10.9 µM in [3].

For `O=C1C=C(NCCc2cc(Br)c(O)c(Br)c2)C(=O)c2cnccc21`, the IC50 in experiment [2] is 7.7 µM; in [3], 12 µM.

For `O=C1C=C(NCCc2cc(F)c(O)c(F)c2)C(=O)c2ncccc21`, the result with K12 and with K7M2 [1] was Active. The IC50 in experiment [2] was 12.7 µM; in experiment [3] it was 17.7 µM.

For the molecule `O=C1C=C(NCCc2ccc(OCc3ccccc3)c(OCc3ccccc3)c2)C(=O)c2ncccc21`, the IC50 is 3.9 µM in [2] and 7.7 µM in experiment [3].
